Lung fibro prol – blocks proliferation of human lung fibroblasts; LL 47 human lung fibroblast viability, ATP luminescence; active compounds read low; 85,000 tested, 1.1% active; viability, % at 10 µM;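 active = viability at or below 50% in the single dose screen; inactive = viability above 50%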;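 note: compound exposure lasted 72 h before the ATP readout; 100% = median luminescence of untreated cell-only wells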
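Times – overnight cell rest, 72 h compound treatment at 37 °C · Test system – human lung fibroblast line LL 47, low passage · Amount – 1,150 cells in each well · Controls – cell-only wells, no compound · Doses – 0.1% DMSO in all compound wells · Measured by – CellTiter-Glo luminescence · Buffer or medium – IMEM plus 15% FBS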
H69AR inhibit – blocks growth of human H69AR lung tumor cells; H69AR lung tumor viability, ATP luminescence, 72 h; active compounds read low; AID 598; viability, % at 10 µM; 85,000 tested, 6% active;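 active = viability at or below 40%; inactive = viability above 40%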;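 note: multidrug resistant small cell line overexpressing MRP-1 efflux transporter; 100% = mean luminescence of untreated control wells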
HCT116 bCat-KO – beta-catenin-lacking colon tumor cell growth suppression; HCT116 beta-catenin knockout viability, CellTiter-Glo, 60 h; active compounds read low; viability, % at 10 µM; 140,000 tested, 1.5% active;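 active = viability at or under a set limit, the compound median less 4 SD, cut at about 6% in these data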;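 note: 0% = Hyamine 1622 control at 20 µM and 100% = untreated cell control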
HCT116 PTEN-null – PTEN-deleted cell growth suppression; HCT116 PTEN-null viability, CellTiter-Glo, 60 h; active compounds read low; viability, % at 10 µM; 140,000 tested, 1.2% active; AID 827;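 active = viability at or below a set limit, 4 SD under the median of all tested compounds, cut at about 3.7% in these data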;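 note: PTEN knockout HCT116 line with beta catenin targeted HCT116 as companion control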
HUVEC prolif 384 – inhibitors of human endothelial cell proliferation. HUVEC proliferation, CellTiter-Glo luminescence, 72 h; active compounds read low. viability, % at 10 µM (by protocol). 86,000 tested, 1.1% active;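 active = viability at or below 30%; inactive = viability above 30%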;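 note: 100% = median luminescence of DMSO-only cell control wells on each plate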
* marks the source's active call; other numbers are inactive results; x = not tested or not shown. The sample as a whole holds a higher share of hits than the screen did.

SMILES | Lung fibro prol | H69AR inhibit | HCT116 bCat-KO | HCT116 PTEN-null | HUVEC prolif 384
O=C(/C=C/c1ccc(Br)cc1)NC1CCCCCC1 | x | x | 100 | 99 | x
COc1ccc(/C=N/NC(=O)c2ccncc2)cc1CSc1nc2ccccc2s1 | x | x | 24 | 24 | x
C=CCn1c(=N)c(C(=O)NCCCOC)cc2c(=O)n3cccc(C)c3nc21 | 104 | 79 | 81 | 78 | 95
CCC(Sc1nnc2c3ccccc3n(CC)c2n1)C(=O)Nc1sc2c(c1C#N)CCCC2 (stereo unspecified) | x | x | 1.4* | 1.4* | x
CCOc1ccc(C(=O)Nc2ccc(NC(=O)c3ccco3)c(Cl)c2)cc1Cl | 66 | 14* | 15 | 13 | 31
COc1ccc([N+](=O)[O-])cc1NC(=O)C(C)Sc1nc(-c2ccccc2)cs1 (stereo unspecified) | x | x | 82 | 79 | x
CCCn1nnnc1NC(=O)COc1ccc(CC)cc1 | x | x | 94 | 103 | x
COc1ccc(NS(=O)(=O)c2ccc3c(c2)oc(=O)n3C)c(OC)c1 | 93 | 94 | 89 | 93 | 97
COc1ccc(-c2nn(CCC(=O)O)cc2/C=C/C(=O)O)cc1[N+](=O)[O-] | x | x | 91 | 86 | x
CCC(C)n1c(SCc2ccccc2)nc2ccsc2c1=O (stereo unspecified) | x | x | 80 | 74 | x
N#Cc1ccc(N/N=C/c2cn(-c3ccccc3)nc2-c2ccccc2)c([N+](=O)[O-])c1 | x | x | 1.8* | 1.0* | x
CCOc1ccc(NC(C)c2cc(Cl)ccc2O)cc1 (stereo unspecified) | 92 | 78 | 95 | 90 | 82
CCC(C)(C(=O)NC1CCCCC1)N(C(=O)Cc1cccs1)c1ccccc1 (stereo unspecified) | x | x | 72 | 74 | x
Cc1cc(NCCOCCO)n2ncc(-c3ccc(Cl)cc3)c2n1 | 41* | 22* | 28 | 19 | 41
CC(=O)Nc1ccc(S(=O)(=O)N2CCCc3ccccc32)cc1 | 70 | 13* | 23 | 27 | 48
O=C(Cn1c2ccccc2c(=O)c2ccccc21)N/N=C/c1ccc(N2CCCC2)c([N+](=O)[O-])c1 | x | x | 2.7* | 7 | x
CCOC(=O)c1c(-c2ccccc2)oc2ccc(O)c(CN3CCCC3)c12 | 59 | 5.3* | 17 | 15 | 3.5*
O=C(NCc1cccnc1)NC1(C(F)(F)F)Oc2ccc(Cl)cc2O1 (stereo unspecified) | 70 | 31* | 23 | 21 | 51
COc1ccc(/C=C/c2ccncc2)c2ccccc12 | 94 | 14* | 74 | 73 | 69
COc1cc(/C=N/O)cc(Br)c1OCc1ccc(Cl)cc1 | x | x | 69 | 71 | x
CCOc1cc(-c2c(C#N)c(N)nc3c2CCCC3C)ccc1O (stereo unspecified) | 96 | 31* | 84 | 101 | 76
O=C(Nc1ccc(Cl)cc1)N1CCCN(Cc2ccc(F)cc2)C1 | 29* | 39* | 0.6* | 0.7* | 66
O=C(NCCC1=CCCCC1)C(=O)c1c[nH]c2ccccc12 | x | x | 86 | 94 | x
Cc1cccc(C)c1NC(=O)C(NC(=O)CN1C(=O)c2ccccc2C1=O)c1ccccc1 (stereo unspecified) | x | x | 85 | 89 | x
CCC(c1nnnn1C1CCCCC1)N(Cc1ccco1)Cc1cc2ccc(OC)cc2[nH]c1=O (stereo unspecified) | 93 | 15* | 3.0* | 18 | 53
SMILES | Lung fibro prol | H69AR inhibit | HCT116 bCat-KO | HCT116 PTEN-null | HUVEC prolif 384
O=C(CNC(=O)c1ccc(S(=O)(=O)N2CCCC2)cc1)N/N=C/c1ccc(Cl)cc1Cl | x | x | 60 | 59 | x
CC1CCCN(CCOCCOc2ccc(Cl)cc2Br)C1 (stereo unspecified) | x | x | 5.3* | 8 | x
COc1ccc(NC(=O)C(CC(C)C)NC(=O)c2ccccc2C)cn1 (stereo unspecified) | x | 91 | 95 | 99 | 88
CC1(C)SC(=S)N(NC(=O)Nc2cccc3ccccc23)C1N(O)C(=O)Nc1ccccc1 (stereo unspecified) | x | x | 59 | 59 | x
N#Cc1c(-c2ccco2)cc(-c2ccccn2)nc1N | 88 | 35* | 88 | 88 | 86
Cc1nn(CC#N)c(=O)n1-c1cccc(F)c1 | 94 | 98 | 97 | 99 | 95
Cc1cccc(C)c1NS(=O)(=O)c1ccc2c(c1)C(=O)c1ccccc1C2=O | x | x | 83 | 87 | x
CCOc1ccc2nc(SCC(=O)Nc3ccc4c(c3)OCCO4)[nH]c2c1 | 104 | 89 | 100 | 99 | 94
Cc1nn2c(-c3ccccc3)nnc2c2ccccc12 | 98 | 39* | 65 | 75 | 63
COc1ccc(C2C(C(=O)O)CCC(=O)N2c2ccc(OC)cc2)cc1 (stereo unspecified) | 93 | 96 | 95 | 107 | 96
COc1ccccc1C(=O)NC(=Nc1nc2ccccc2o1)NC(=O)c1ccccc1OC | 71 | 18* | 2.5* | 2.1* | 14*
CCc1ccccc1-n1c(SCC(=O)Nc2ccc3c(c2)OCCO3)nc2[nH]ncc2c1=O | 75 | 39* | 93 | 87 | 77
COc1ccc(Nc2nc(N3CCCCC3)nc3ccccc23)c(OC)c1 | 77 | 9.0* | 11 | 7 | 72
CN1CCN(CCCc2c3c(cc4c2CCC4)CCC3)CC1 | x | x | 92 | 91 | x
COc1ccc(C(=O)COc2ccccc2N2C(=O)C3C4C=CC(C4)C3C2=O)cc1 (stereo unspecified) | 99 | 91 | 100 | 102 | 102
O=c1[nH]c2cc3c(cc2cc1C(c1nnnn1C1CCCCC1)N1CCSCC1)OCCO3 (stereo unspecified) | 28* | 2.0* | 83 | 85 | 86
Oc1ccc(C=Nc2ccc3ncccc3c2)c(O)c1 | 106 | 94 | 1.9* | 1.7* | 83
O=C(Nc1nc2ccc(S(=O)(=O)N3CCCC3)cc2s1)c1cccs1 | 89 | 36* | 90 | 91 | 59
CCOC(=O)c1c(C)[nH]c(C(=O)COC(=O)c2ccccc2NC(=O)c2ccco2)c1C | 100 | 18* | 73 | 74 | 65
COc1ccccc1NC(=O)CC1C(=O)NCCN1C(=O)Nc1ccc(Cl)c(Cl)c1 (stereo unspecified) | 86 | 53 | 59 | 39 | 15*
Cc1ccc(NC(=O)CN(C)C(=O)COc2cccc3cccnc23)cc1 | x | x | 94 | 92 | x
Cc1cc(N)n2ncc(-c3ccc(Cl)cc3)c2n1 | 46* | 42 | 55 | 52 | 36
CSc1nsc(/C=C/Nc2ccc(Cl)cc2)c1C#N | x | x | 83 | 79 | x
O=C(COc1ccc2ccccc2c1)Nc1ccc2c3c(cccc13)CC2 | x | x | 84 | 97 | x
CC(C)C(=O)NC(NC(=O)C(C)C)c1ccc([N+](=O)[O-])cc1 | x | x | 96 | 95 | x
COc1ccc(C2=CC(=O)OC(C)(c3ccccc3)O2)cc1 (stereo unspecified) | x | x | 71 | 64 | x
OC(C#Cc1ccccn1)c1cccs1 (stereo unspecified) | 85 | 13* | 60 | 60 | 7.9*
CN(C)CCCn1c(SCC(=O)Nc2sc3c(c2C#N)CCCC3)nnc1-c1ccncc1 | x | x | 96 | 98 | x
O=C(CNC(=O)c1ccc(-c2ccccc2)cc1)OCc1c(Cl)cccc1Cl | x | x | 99 | 94 | x

Source: PubChem BioAssay (SRMLSC)
